From ChEMBL document CHEMBL4145444, “Investigating the structure-activity relationships of N'-[(5-nitrofuran-2-yl) methylene] substituted hydrazides against Trypanosoma cruzi to design novel active compounds” (Eur J Med Chem, 2018)

Assays:
[1] = Selectivity index, ratio of CC50 for cytotoxicity against human U2OS cells to IC50 for Trypanosoma cruzi Y Tc2 amastigotes infected in human U2OS cells; type: toxicity, cell-based; conditions: read-out: Ratio CC50/IC50
Procedure, shortened: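 Ratio of U2OS CC50 to Y-strain amastigote IC50, both from the same 72 h Draq5-stained HCS assay in infected U2OS cells (2-fold series up to 200 μM, 1% DMSO).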

Trypanosoma cruzi [2] = experiment: Antitrypanosomal activity against Trypanosoma cruzi Y Tc2 amastigotes infected in human U2OS cells up to 200 uM after 72 hrs by Draq5 staining based HCS analysis relative to control; type: functional
Procedure, shortened: (§1)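 U2OS cells (700/well, high-glucose DME, 10% FBS) seeded and incubated 24 h. Then infected with 2,800 Y-strain trypomastigotes harvested from LLC-MK2 cells. On day 3, 14-point 2-fold dilutions added, top 200 μM, 1% DMSO, 72 h. Fixed in 4% PFA, Draq5 stained, imaged at 20x. Infection ratio normalized to DMSO-mock infected and uninfected controls. IC50 by sigmoidal variable-slope fit. Doublets, duplicate experiments.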

Trypanosoma cruzi [3] = experiment: Antitrypanosomal activity against Trypanosoma cruzi Y Tc2 amastigotes infected in human U2OS cells after 72 hrs by Draq5 staining based HCS analysis; type: functional, organism-based; procedure, shortened: as §1
Trypanosoma cruzi [4] = experiment: Antitrypanosomal activity against Trypanosoma cruzi Colombiana Tc1 epimastigotes measured after 72 hrs; type: functional, organism-based; conditions: for IC50: Trypanosoma cruzi, Colombiana, 72 h
Procedure, shortened: (§2)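 Exponentially growing epimastigotes (1.0*10^7 parasites/mL) cultured in LIT-FCS medium with compound from 0.4 to 300.0 µM, added from DMSO stock (DMSO ≤1.0%), 72 h at 28 °C. Viable parasites read by absorbance at 562 nm. PGI computed against untreated culture after subtracting compound/medium blanks. IC50 from sigmoid dose-response fit using at least six concentrations. Triplicates, at least two independent experiments.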

[5] = Cytotoxicity against human U2OS cells assessed as reduction in cell viability; type: cell-based
Trypanosoma cruzi [6] = experiment: Antitrypanosomal activity Trypanosoma cruzi Bug 2149 cl10 Tc5 epimastigotes measured after 72 hrs; type: functional, organism-based; conditions: for IC50: Trypanosoma cruzi, Bug 2149 cl10, CL1-0, 72 h
Procedure, shortened: (§3)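 Exponentially growing epimastigotes (1.0*10^7 parasites/mL) cultured in LIT-FCS medium with compound from 0.4 to 300.0 µM, added from DMSO stock (DMSO ≤1.0%), 72 h at 28 °C. PGI computed against untreated culture after subtracting compound/medium blanks. IC50 from sigmoid dose-response fit using at least six concentrations. Triplicates, at least two independent experiments.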

Trypanosoma cruzi [7] = experiment: Antitrypanosomal activity against Trypanosoma cruzi Silvio X10 cl1 Tc1 epimastigotes measured after 72 hrs; type: functional, organism-based; conditions: for IC50: Trypanosoma cruzi, Silvio X10 cl1, 72 h; procedure, shortened: as §3
Trypanosoma cruzi [8] = experiment: Antitrypanosomal activity Trypanosoma cruzi Y Tc2 epimastigotes measured after 72 hrs; type: functional, organism-based; conditions: for IC50: Trypanosoma cruzi, Y, 72 h; procedure, shortened: as §2

SMILES | selectivity ratio [1] | Emax (Trypanosoma cruzi [2]) [%] | IC50 (Trypanosoma cruzi [3]) [µM] | log1/IC50 (Trypanosoma cruzi [4]) | IC50 (Trypanosoma cruzi [4]) [µM] | CC50 [5] [µM] | log1/IC50 (Trypanosoma cruzi [6]) | IC50 (Trypanosoma cruzi [6]) [µM] | log1/IC50 (Trypanosoma cruzi [7]) | IC50 (Trypanosoma cruzi [7]) [µM] | log1/IC50 (Trypanosoma cruzi [8]) | IC50 (Trypanosoma cruzi [8]) [µM]
N#Cc1ccc(C(=O)N/N=C/c2ccc([N+](=O)[O-])o2)cc1 | 12.1 | 95.5 | 1.77 | 4.69 | 20.2 | 21.4 |  |  |  |  |  | 
CCCOc1ccc(C(=O)N/N=C/c2ccc([N+](=O)[O-])o2)cc1 |  |  |  | 5.28 | 5.26 |  |  |  |  |  |  | 
O=C(N/N=C/c1ccc([N+](=O)[O-])o1)C1CCCCC1 | 8.77 | 119 | 2.9 | 4.99 | 10.2 | 25.4 |  |  |  |  |  | 
O=C(N/N=C/c1ccc([N+](=O)[O-])o1)c1cccc(C(F)(F)F)c1 |  |  |  | 5 | 9.98 |  | 4.84 | 14.6 | 4.59 | 25.5 | 4.98 | 10.6
O=C(N/N=C/c1ccc([N+](=O)[O-])o1)c1cccs1 | 53.9 | 94.5 | 1.06 | 4.82 | 15.1 | 57.2 | 5.16 | 6.87 | 4.89 | 12.8 | 5.26 | 5.51
COc1ccc(C(=O)N/N=C/c2ccc([N+](=O)[O-])o2)cc1OC |  |  |  | 4.58 | 26.6 |  | 4.76 | 17.2 | 4.56 | 27.3 | 4.85 | 14.2
O=C(N/N=C/c1ccc([N+](=O)[O-])o1)c1ccc(O)cc1 [NIFUROXAZIDE] | 10.7 | 91.9 | 4.26 | 3.73 | 188 | 45.7 | 3.52 |  | 3.52 |  | 3.52 | 
CCCc1ccc(C(=O)N/N=C/c2ccc([N+](=O)[O-])o2)cc1 |  |  |  | 5.14 | 7.25 |  |  |  |  |  |  | 
Cc1cccc(C(=O)N/N=C/c2ccc([N+](=O)[O-])o2)c1 |  |  |  | 5.07 | 8.53 |  |  |  |  |  |  | 
CC(C)(C)OC(=O)N/N=C/c1ccc([N+](=O)[O-])o1 |  |  |  | 5.13 | 7.41 |  |  |  |  |  |  | 
CCCCc1ccc(C(=O)N/N=C/c2ccc([N+](=O)[O-])o2)cc1 | 14.7 | 115 | 1.33 | 5.61 | 2.45 | 19.6 | 5.33 |  | 5.32 |  | 5.51 | 
O=C(N/N=C/c1ccc([N+](=O)[O-])o1)c1ccco1 |  |  |  | 4.88 | 13.1 |  | 5 | 9.99 | 4.75 | 17.9 | 4.6 | 24.9
CCc1ccc(C(=O)N/N=C/c2ccc([N+](=O)[O-])o2)cc1 |  |  |  | 5.18 | 6.55 |  | 5.02 | 9.53 | 4.91 | 12.3 | 5.04 | 9.11
CCCCCCCCC(=O)N/N=C/c1ccc([N+](=O)[O-])o1 |  |  |  | 5.09 | 8.07 |  |  |  |  |  |  | 
CCCCCC(=O)N/N=C/c1ccc([N+](=O)[O-])o1 | 7.39 | 115 | 2.61 | 5.12 | 7.58 | 19.3 |  |  |  |  |  | 
CC(C)c1ccc(C(=O)N/N=C/c2ccc([N+](=O)[O-])o2)cc1 |  |  |  | 5.22 |  |  |  |  |  |  |  | 

SMILES | selectivity ratio [1] | Emax (Trypanosoma cruzi [2]) [%] | IC50 (Trypanosoma cruzi [3]) [µM] | log1/IC50 (Trypanosoma cruzi [4]) | IC50 (Trypanosoma cruzi [4]) [µM] | CC50 [5] [µM] | log1/IC50 (Trypanosoma cruzi [6]) | IC50 (Trypanosoma cruzi [6]) [µM] | log1/IC50 (Trypanosoma cruzi [7]) | IC50 (Trypanosoma cruzi [7]) [µM] | log1/IC50 (Trypanosoma cruzi [8]) | IC50 (Trypanosoma cruzi [8]) [µM]
COc1ccc(C(=O)N/N=C/c2ccc([N+](=O)[O-])o2)cc1 |  |  |  | 5.09 | 8.08 |  |  |  |  |  |  | 
O=C(N/N=C/c1ccc([N+](=O)[O-])o1)C1CCCC1 |  |  |  | 5.01 | 9.67 |  |  |  |  |  |  | 
O=C(Cn1ccnc1[N+](=O)[O-])NCc1ccccc1 [BENZNIDAZOLE] |  | 85.2 | 64.3 |  | 47.9 | > 200 |  |  |  |  |  | 
O=C(N/N=C/c1ccc([N+](=O)[O-])o1)c1cccc([N+](=O)[O-])c1 |  |  |  | 4.39 | 40.6 |  | 4.52 | 30.4 | 4.28 | 52.3 | 4.36 | 44.1
Cc1ccc(C(=O)N/N=C/c2ccc([N+](=O)[O-])o2)cc1 |  |  |  | 4.92 | 11.9 |  |  |  |  |  |  | 
CN(C)c1ccc(C(=O)N/N=C/c2ccc([N+](=O)[O-])o2)cc1 |  |  |  | 4.07 | 85.5 |  |  |  |  |  |  | 
CC(C)(C)c1ccc(C(=O)N/N=C/c2ccc([N+](=O)[O-])o2)cc1 | > 140 | 98.4 | 1.43 | 5.21 | 6.1 | > 200 |  |  |  |  |  | 
O=C(N/N=C/c1ccc([N+](=O)[O-])o1)c1ccc(Cl)cc1 |  |  |  | 5.06 | 8.64 |  |  |  |  |  |  | 
O=C(N/N=C/c1ccc([N+](=O)[O-])o1)c1ccccc1Oc1ccccc1 |  |  |  | 5.24 | 5.79 |  |  |  |  |  |  | 
CCOc1ccc(C(=O)N/N=C/c2ccc([N+](=O)[O-])o2)cc1 |  |  |  | 4.94 | 11.6 |  | 5.2 | 6.26 | 4.86 | 13.8 | 5.01 | 9.74
O=C(N/N=C/c1ccc([N+](=O)[O-])o1)c1ccccc1 |  |  |  | 4.95 | 11.3 |  |  |  |  |  |  | 
O=C(Cc1ccccc1)N/N=C/c1ccc([N+](=O)[O-])o1 |  |  |  | 5 | 10.1 |  |  |  |  |  |  | 
CC(=O)N/N=C/c1ccc([N+](=O)[O-])o1 [NIHYDRAZONE] | 8.49 | 98.7 | 4.62 | 5.02 | 9.52 | 39.2 |  |  |  |  |  | 
N#CCC(=O)N/N=C/c1ccc([N+](=O)[O-])o1 |  |  |  | 4.22 | 60.6 |  | 4.56 | 27.4 | 4.39 | 40.5 | 4.09 | 80.2
Cc1nnsc1C(=O)N/N=C/c1ccc([N+](=O)[O-])o1 |  |  |  | 4.85 | 14.2 |  | 4.73 | 18.7 | 4.47 | 34.1 | 4.76 | 17.3
